Experimental findings from ChEMBL document CHEMBL1129636 (J Med Chem, 1996) are described below.

Assay [1] has as its target T1, Glutamate receptor ionotropic, kainate 2 (Homo sapiens, UniProt Q13002). The experiment in a line: Electrophysiological activity at 30 uM domoate from HEK293 cells transfected with ionotropic glutamate receptor kainate 2. Type of assay: functional, cell-based. Summed up:
(§1)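 Whole-cell voltage clamp (tight-seal patch clamp) of HEK293 line EAA4-9 stably expressing human GluR6, with cells plated on glass coverslips. Bath: NaCl 138, CaCl2 5, MgCl2 1, KCl 5, HEPES 10, glucose 10 mM, pH 7.4. Pipette: KCl 140, MgCl2 1, HEPES 10, EGTA 0.1 mM, pH 7.2. Test agonist at 1, 10 or 30 uM by bath perfusion with 2.5 uM concanavalin A. Inward current expressed as percent of the response to 1 uM domoate.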

The target of assay [2] is Glutamate receptor ionotropic, kainate 2 (Rattus norvegicus, UniProt P42260). In words: Inhibition of [3H]kainate binding at rat forebrain ionotropic glutamate receptor kainate 2.
Glutamate receptor ionotropic, kainate 2 (Rattus norvegicus, UniProt P42260), sequence (P42260 whole entry): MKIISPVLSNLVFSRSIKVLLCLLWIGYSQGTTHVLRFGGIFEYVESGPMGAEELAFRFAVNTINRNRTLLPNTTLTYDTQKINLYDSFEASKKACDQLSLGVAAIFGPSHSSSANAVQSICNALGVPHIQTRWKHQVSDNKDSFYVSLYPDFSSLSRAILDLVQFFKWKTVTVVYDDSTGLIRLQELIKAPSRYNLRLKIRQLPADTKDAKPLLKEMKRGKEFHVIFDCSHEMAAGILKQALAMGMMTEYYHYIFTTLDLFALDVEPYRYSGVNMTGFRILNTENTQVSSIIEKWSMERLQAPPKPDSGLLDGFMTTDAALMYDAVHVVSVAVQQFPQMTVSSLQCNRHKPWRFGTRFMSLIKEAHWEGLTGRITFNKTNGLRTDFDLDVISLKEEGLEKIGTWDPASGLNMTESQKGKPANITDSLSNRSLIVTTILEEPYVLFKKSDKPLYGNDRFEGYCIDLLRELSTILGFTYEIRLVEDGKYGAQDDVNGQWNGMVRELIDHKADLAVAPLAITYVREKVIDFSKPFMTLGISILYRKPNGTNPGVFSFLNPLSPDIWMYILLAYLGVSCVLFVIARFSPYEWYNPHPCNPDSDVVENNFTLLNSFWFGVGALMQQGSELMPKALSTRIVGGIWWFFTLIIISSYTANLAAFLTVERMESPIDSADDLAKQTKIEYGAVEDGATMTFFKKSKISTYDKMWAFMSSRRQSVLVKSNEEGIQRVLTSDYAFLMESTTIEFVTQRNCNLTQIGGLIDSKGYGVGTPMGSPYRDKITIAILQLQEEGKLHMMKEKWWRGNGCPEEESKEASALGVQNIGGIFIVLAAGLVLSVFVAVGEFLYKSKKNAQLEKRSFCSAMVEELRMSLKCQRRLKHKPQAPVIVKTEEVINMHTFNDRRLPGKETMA
For assay [3], the target named is T1, Glutamate receptor ionotropic, kainate 2. The experiment in a line: Electrophysiological activity at 10 uM domoate from HEK293 cells transfected with Ionotropic glutamate receptor kainate 2. Type of assay: functional, cell-based. Summed up: as §1
The target is the same in assay [4]. The experiment in a line: Inhibition of [3H]kainate binding at ionotropic glutamate receptor kainate 2. Summed up: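 Frozen EAA4-9 cells (HEK293 stably expressing human GluR6) lysed in ice-cold water and pelleted at 50000g. Membranes washed in 50 mM Tris-HCl, pH 7.5 at 5 °C, to remove glutamate. Nonspecific binding defined with 1 mM L-glutamate, and bound ligand separated by centrifugation. Ki reported.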

Assay [5] has the same target. In words: Electrophysiological activity at 1 uM domoate from HEK293 cells transfected with ionotropic glutamate receptor kainate 2. The class given is functional, cell-based. Summed up: as §1

T1 sequence (Q13002 whole entry, the tested form may be a part): as the sequence (P42260 whole entry) above, with S5F, V7I, L11P, S14R, S16T, I17V, V19L, V494A counted along it

With `C=C(c1cccc(OCCC(c2ccccc2)c2ccccc2)c1)[C@@H]1CN[C@H](C(=O)O)[C@H]1CC(=O)O`, the Response in assay [1], in assay [3] and in assay [5] was 0% each time. In addition, the Ki in assay [2] was 3000 nM; in assay [4] it was more than 10000 nM.
Regarding `C=C(c1ccc(Oc2ccccc2)cc1)[C@H]1CN[C@H](C(=O)O)[C@H]1CC(=O)O`, the values for the Response in assay [1], in assay [3] and in assay [5] were 62%, 59% and 15%, respectively. Also, the Ki was determined as 11.9 nM in assay [2] and 210 nM in assay [4].
On the same counts, the results for `C=C(c1cccc(OCCC(c2ccccc2)c2ccccc2)c1)[C@H]1CN[C@H](C(=O)O)[C@H]1CC(=O)O` are 14%, 6%, 3%, 210 nM and 2420 nM.
On the same counts, the results for `C=C(c1ccc(C)c(C)c1)[C@H]1CN[C@H](C(=O)O)[C@H]1CC(=O)O` are 98%, 89%, 50%, 2.3 nM and 108 nM.
The corresponding values for `C=C(c1ccc(CCCC)cc1)[C@H]1CN[C@H](C(=O)O)[C@H]1CC(=O)O` are 63%, 57%, 11%, 4.8 nM and 146 nM.
Take `CC(c1ccccc1)[C@H]1CN[C@H](C(=O)O)[C@H]1CC(=O)O` (some centres undefined): the Response in assay [1], in assay [3] and in assay [5] was 0% throughout. Further, in assay [4], the Ki is more than 10000 nM.
For the molecule `C=C(c1ccc(CCC)cc1)[C@H]1CN[C@H](C(=O)O)[C@H]1CC(=O)O`, the Response is 66% in assay [1], 54% in assay [3] and 24% in assay [5]. The Ki amounted to 3.6 nM in assay [2] and 147 nM in assay [4].
Regarding `C=C(c1ccc(Cl)cc1)[C@H]1CN[C@H](C(=O)O)[C@H]1CC(=O)O`, the results for the Response in assay [1], in assay [3] and in assay [5] were 83%, 78% and 52%, respectively. The Ki amounted to 3.9 nM in assay [2] and 31.7 nM in assay [4].
The corresponding values for `C=C(c1ccc(C(C)(C)C)cc1)[C@H]1CN[C@H](C(=O)O)[C@H]1CC(=O)O` are 46%, 31%, 8%, 18.5 nM and 263 nM.
For the molecule `C=C(C)[C@H]1CN[C@H](C(=O)O)[C@H]1CC(=O)O`, the Response stood at 101% in assay [1], 85% in assay [3] and 39% in assay [5].
Turning to `C=C(c1ccc(F)cc1)[C@H]1CN[C@H](C(=O)O)[C@H]1CC(=O)O`, the Response in assay [1] was 78%; in assay [3], 76%; in assay [5], 43%. In addition, the values for the inhibition constant (Ki) in assay [2] and in assay [4] were 2.7 nM and 38.4 nM, respectively.
`C=C(c1cc(C)cc(C)c1)[C@H]1CN[C@H](C(=O)O)[C@H]1CC(=O)O`: the Response amounted to 108% in assay [1], 73% in assay [3] and 23% in assay [5]. In addition, the results for the Ki in assay [2] and in assay [4] were 9.5 nM and 169 nM, respectively.
For the molecule `C=C(c1ccc(OCCc2ccccc2)cc1)[C@H]1CN[C@H](C(=O)O)[C@H]1CC(=O)O`, the Response was found to be 66% in assay [1], 52% in assay [3] and 16% in assay [5]. The Ki in assay [2] was found to be 6.2 nM; in assay [4], 126 nM.
The corresponding values for `C=C(c1ccc(OC)cc1)[C@H]1CN[C@H](C(=O)O)[C@H]1CC(=O)O` are 82%, 76%, 37%, 3.9 nM and 57.4 nM.
Take `C=C(c1ccc(OCCc2ccccc2)c(OC)c1)[C@H]1CN[C@H](C(=O)O)[C@H]1CC(=O)O`: the Response amounted to 44% in assay [1], 20% in assay [3] and 2% in assay [5]. The affinity in assay [4], expressed as Ki, was 1280 nM.
For `C=C(c1ccc(CC)cc1)[C@H]1CN[C@H](C(=O)O)[C@H]1CC(=O)O`, the Response was determined as 73% in assay [1], 63% in assay [3] and 22% in assay [5]. Besides, the Ki was found to be 7.7 nM in assay [2] and 82.2 nM in assay [4].
Turning to `C=C(c1ccccc1)[C@@H]1CN[C@H](C(=O)O)[C@H]1CC(=O)O`, the Response result in assay [1], in assay [3] and in assay [5] was “Neurotoxic” throughout. Further, the results for the Ki in assay [2] and in assay [4] were 230 nM and 6970 nM, respectively.
`C=C(c1cccc(OC)c1)[C@H]1CN[C@H](C(=O)O)[C@H]1CC(=O)O`: the Response in assay [1] worked out at 87%; in assay [3], 77%; in assay [5], 46%. Also, the Ki was 3.5 nM in assay [2] and 93.5 nM in assay [4].
On the same counts, the results for `C=C(c1cccc(OCCc2ccccc2)c1)[C@H]1CN[C@H](C(=O)O)[C@H]1CC(=O)O` are 70%, 43%, 6%, 16 nM and 667 nM.
On the same counts, the results for `C=C(c1ccc(OCCCC)cc1)[C@H]1CN[C@H](C(=O)O)[C@H]1CC(=O)O` are 99%, 86%, 33%, 2.8 nM and 147 nM.
The corresponding values for `C=C(c1cccc(-c2ccccc2)c1)[C@H]1CN[C@H](C(=O)O)[C@H]1CC(=O)O` are 103%, 98%, 65%, 2.1 nM and 90.6 nM.
For `CC(c1cccc(-c2ccccc2)c1)[C@H]1CN[C@H](C(=O)O)[C@H]1CC(=O)O` (some centres undefined), the Response in assay [1] was 16%; in assay [3] it was 14%; in assay [5] it was 12%. For the same molecule, the inhibitory constant (Ki) in assay [4] is more than 10000 nM.
In the case of `C=C(c1ccc(-c2ccccc2)cc1)[C@H]1CN[C@H](C(=O)O)[C@H]1CC(=O)O`, the figures for the Response in assay [1], in assay [3] and in assay [5] were 66%, 58% and 36%, respectively. For the same molecule, the inhibition constant Ki in assay [2] amounted to 9.1 nM; in assay [4], 131 nM.
In the case of `C=C(C)c1ccc(C(=C)[C@@H]2CN[C@H](C(=O)O)[C@H]2CC(=O)O)cc1`, the Ki in assay [2] was determined as 5400 nM; in assay [4], 2300 nM.
On to `C=C(c1ccc(OCCc2ccccc2)c(C)c1)[C@H]1CN[C@H](C(=O)O)[C@H]1CC(=O)O`, for which the Response came to 71% in assay [1], 64% in assay [3] and 12% in assay [5]. The molecule also had a Ki in assay [4] of 129 nM.
The corresponding values for `C=C(c1cccc(-c2ccccc2)c1)[C@@H]1CN[C@H](C(=O)O)[C@H]1CC(=O)O` are 0%, 0%, 0% and 3110 nM.
Take `C=C(CC)c1ccc(C(=C)[C@H]2CN[C@H](C(=O)O)[C@H]2CC(=O)O)cc1`: the Response was determined as 52% in assay [1], 38% in assay [3] and 15% in assay [5]. In addition, the Ki in assay [2] came out at 9 nM; in assay [4], 288 nM.
On the same counts, the results for `C=C(c1ccccc1)[C@H]1CN[C@H](C(=O)O)[C@H]1CC(=O)O` are 80%, 81%, 48%, 1.6 nM and 29.8 nM.
On the same counts, the results for `C=C(c1cccc(OCCCC)c1)[C@H]1CN[C@H](C(=O)O)[C@H]1CC(=O)O` are 40%, 8%, 5%, 23.3 nM and 275 nM.
On to `C=C(c1ccc(OCCCCCc2ccccc2)cc1)[C@H]1CN[C@H](C(=O)O)[C@H]1CC(=O)O`, for which the Response in assay [1] was determined as 27%; in assay [3], 13%; in assay [5] it was 0%. In addition, the inhibition constant Ki in assay [2] stood at 126 nM; in assay [4] it was 1300 nM.
The corresponding values for `C=C(C)c1ccc(C(=C)[C@H]2CN[C@H](C(=O)O)[C@H]2CC(=O)O)cc1` are 66%, 61%, 17%, 3.6 nM and 132 nM.
Turning to `C=C(c1ccc(C)cc1)[C@H]1CN[C@H](C(=O)O)[C@H]1CC(=O)O`, the values for the Response in assay [1], in assay [3] and in assay [5] were 76%, 72% and 61%, respectively. The values for the inhibition constant (Ki) in assay [2] and in assay [4] were 2.6 nM and 41.1 nM, respectively.
Turning to `C=C(c1ccc(OCCCCC)c(C)c1)[C@H]1CN[C@H](C(=O)O)[C@H]1CC(=O)O`, the Response in assay [1] amounted to 58%; in assay [3] it was 46%; in assay [5] it was 17%. The affinity in assay [4] corresponds to a Ki of 663 nM.
In the case of `C=C(c1cccc(C)c1)[C@H]1CN[C@H](C(=O)O)[C@H]1CC(=O)O`, the results for the Response in assay [1], in assay [3] and in assay [5] were 74%, 75% and 29%, respectively. The Ki is 2.2 nM in assay [2] and 123 nM in assay [4].
On the same counts, the results for `C=C(c1ccc(F)c(C)c1)[C@H]1CN[C@H](C(=O)O)[C@H]1CC(=O)O` are 100%, 76%, 38%, 1.9 nM and 54.3 nM.
